Data: ChEMBL document CHEMBL4610089, “Bulbimidazoles A-C, Antimicrobial and Cytotoxic Alkanoyl Imidazoles from a Marine Gammaproteobacterium Microbulbifer Species” (J Nat Prod, 2020)

Legend:
[1] = system: Colletotrichum gloeosporioides; experiment: Antifungal activity against Glomerella cingulata NBRC5907 assessed as reduction in microbial growth after 20 hrs by liquid microculture method; format: functional; details: NBRC5907, 20 h
Summary of the method: (§1)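 Antifungal MIC by twofold serial dilution in microplates: vehicle at 0.5% of final volume, inoculum from a log-phase culture, incubation at 25 °C. Growth was read as absorbance at 650 nm in triplicate. Amphotericin B was the reference drug.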

[2] = system: P388; experiment: Cytotoxicity against mouse P388 cells assessed as reduction in cell viability after 72 hrs by XTT assay; format: functional, cell-based; details: P388, 72 h
Summary of the method: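 P388 cells were grown in RPMI-1640 with L-glutamine, 10% FBS and 0.1 mg/mL gentamicin sulfate. They were seeded in 96-well round-bottom plates and exposed to compound in 200 μL cultures for 72 h at 37 °C under 5% CO2. Medium containing XTT (1 mg/mL) and PMS (40 μg/mL) was then added for 4 h, the medium was aspirated, and formazan was read at 450 nm. Growth inhibition was calculated per concentration, with doxorubicin as the reference.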

[3] = system: Kocuria rhizophila; experiment: Antibacterial activity against Kocuria rhizophila ATCC9341 assessed as reduction in microbial growth after 20 hrs by liquid microculture method; format: functional; details: ATCC9341, 20 h
Summary of the method: (§2)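 Broth microdilution MIC: twofold serial dilutions of compound were made across the plate, with the solvent vehicle kept at 0.5% of the final culture volume. The inoculum came from a log-phase culture. Plates were incubated at 37 °C for 20 h and growth was read as absorbance at 650 nm, in triplicate. Kanamycin sulfate was the reference drug.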

[4] = system: Candida albicans; experiment: Antifungal activity against Candida albicans NBRC0197 assessed as reduction in microbial growth after 20 hrs by liquid microculture method; format: functional; details: NBRC0197, 20 h; summary of the method: as §1
[5] = system: Trichophyton rubrum; experiment: Antifungal activity against Trichophyton rubrum NBRC5467 assessed as reduction in microbial growth after 20 hrs by liquid microculture method; format: functional; details: NBRC5467, 20 h; summary of the method: as §1
[6] = system: Staphylococcus aureus; experiment: Antibacterial activity against Staphylococcus aureus FDA209P JC-1 assessed as reduction in microbial growth after 20 hrs by liquid microculture method; format: functional; details: FDA209P JC-1, 20 h; summary of the method: as §2
[7] = system: Tenacibaculum maritimum; experiment: Antibacterial activity against Tenacibaculum maritimum NBRC16015 assessed as reduction in microbial growth after 20 hrs by liquid microculture method; format: functional; details: NBRC16015, 20 h
Summary of the method: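 Twofold serial-dilution microculture MIC: vehicle at 0.5% of final volume, log-phase inoculum, incubation at 24 °C. Growth was read as absorbance at 650 nm in triplicate. Sulfamethoxazole was the reference drug.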

[8] = system: Agrobacterium tumefaciens; experiment: Antibacterial activity against Rhizobium radiobacter NBRC14554 assessed as reduction in microbial growth after 20 hrs by liquid microculture method; format: functional; details: NBRC14554, 20 h
Summary of the method: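 Broth microdilution MIC: twofold serial compound dilutions, vehicle at 0.5% of final volume, log-phase inoculum. Incubated at 37 °C for 20 h, with absorbance read at 650 nm in triplicate. Sulfamethoxazole was the reference drug.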

[9] = system: Escherichia coli; experiment: Antibacterial activity against Escherichia coli NIHJ JC-2 assessed as reduction in microbial growth after 20 hrs by liquid microculture method; format: functional; details: NIHJ JC-2, 20 h; summary of the method: as §2

SMILES	MIC [1] [µg/mL]	IC50 [2] [µM]	MIC [3] [µg/mL]	MIC [4] [µg/mL]	MIC [5] [µg/mL]	MIC [6] [µg/mL]	MIC [7] [µg/mL]	MIC [8] [µg/mL]	MIC [9] [µg/mL]
CC(C)CCCCCCC(=O)c1c[nH]cn1	3.12	7	1.56	6.25	3.12	3.12	12.5	> 100	> 100
CCCCCCCCCC(=O)c1c[nH]cn1	1.56	5.8	0.78	12.5	1.56	1.56	6.25	> 100	> 100
CCC(C)CCCCCCC(=O)c1c[nH]cn1 (racemic)	1.56	5	0.78	6.25	0.78	1.56	3.12	> 100	> 100
